Data: ChEMBL document CHEMBL5107950, “Structure-based design of haloperidol analogues as inhibitors of acetyltransferase Eis from Mycobacterium tuberculosis to overcome kanamycin resistance” (RSC Med Chem, 2021)
≈ marks a conversion by molar mass, not a printed value. Calls of active or inactive are those of the source. The rule behind the calls is not given here.

Key:
[1] = test system: Mycobacterium tuberculosis; assay: Antibacterial activity against Mycobacterium tuberculosis mc2 6230 with Eis C-14T mutation assessed as inhibition of bacterial growth incubated upto 3 weeks hrs by resazurin dye based double-dilution method; type: functional
Outline: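 Double-dilution broth MIC. Media: M. smegmatis, Mueller-Hinton; M. abscessus, 7H9 + 0.05% Tween80 + 0.4% glycerol; mc²6230, 7H9 + 0.05% tyloxapol, 0.5% glycerol, 10% OADC, 0.2% casamino acids, 24 µg/mL pantothenate; other mycobacteria, 7H9 + 0.05% Tween80, 0.4% glycerol, 10% ADC. Inoculum from agar set to 0.5 McFarland, then diluted 1:100.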

[2] = test system: Mycobacterium tuberculosis; assay: Antibacterial activity against Mycobacterium tuberculosis mc2 6230-K204 with Eis C-14T mutation inhibition of bacterial growth at 100 uM incubated for 1 week by resazurin staining based microdilution method; type: functional, organism-based; conditions: time 1.0 weeks
[3] = test system: Mycobacterium tuberculosis; assay: Antibacterial activity against Mycobacterium tuberculosis H37Rv mc2 6230 with Eis C-14T mutation assessed as inhibition of bacterial growth at 100 uM incubated for 1 week by resazurin staining based microdilution method; type: functional, organism-based; conditions: time 1.0 weeks
[4] = test system: Mycobacterium tuberculosis; assay: Potentiation of kanamycin-induced antibacterial activity against Mycobacterium tuberculosis mc2 6230-K204 with Eis C-14T mutation assessed as kanamycin MIC incubated for 1 week by resazurin staining based microdilution method; type: functional; conditions: time 1 weeks
Outline: (§1)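 Microdilution in 7H9 + 10% OADC, 0.5% glycerol, 0.05% tyloxapol, 0.2% casamino acids, 24 µg/mL pantothenate. […] Culture at 0.5 McFarland diluted 1:100 and added. Incubated one week at 37 °C, then 5 µL of 2.5 mg/mL resazurin added, read after two days. Duplicate.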

[5] = test system: Mycobacterium tuberculosis; assay: Potentiation of kanamycin-induced antibacterial activity against Mycobacterium tuberculosis H37Rv mc2 6230 with Eis C-14T mutation assessed as kanamycin MIC incubated for 1 week by resazurin staining based microdilution method; type: functional; conditions: time 1 weeks; outline: as §1

Row | Structure (SMILES) | MIC [1] [µM] | inhibition [2] | inhibition [3] | MIC [4] [mg/L] | MIC [5]
1 | O=C(CCCN1CC=C(c2ccc(Cl)cc2)CC1)c1ccc(F)cc1 | 32 (≈ 11.5 µg/mL) | Active | Active |  | 
2 | CC(C)(C)c1ccc(C(=O)CCCN2CCC(O)(c3ccc(Br)cc3)CC2)cc1 | 4 (≈ 1.83 µg/mL) |  |  |  | 
3 | CC(C)(C)c1ccc(C(=O)CCCN2CCC(O)(c3ccc(Cl)cc3)CC2)cc1 | 2 (≈ 0.828 µg/mL) |  |  |  | 
4 | O=C(CCCN1CCCCC1)c1ccc(F)cc1 [PRIMAPERONE] |  |  |  | >10 | <=1.25 ug ml-1
5 | CCc1ccc(C(=O)CCCN2CCC(O)(c3ccc(Cl)cc3)CC2)cc1 | 15.6 (≈ 6.02 µg/mL) |  |  |  | 
6 | O=C(CCCN1CCC(O)CC1)c1ccc(F)cc1 |  |  |  | >10 | <=1.25 ug ml-1
7 | CC(C)c1ccc(C(=O)CCCN2CCC(O)(c3ccc(Cl)cc3)CC2)cc1 | 7.8 (≈ 3.12 µg/mL) |  |  |  | 
8 | Cc1ccc(C(=O)CCCN2CCC(O)(c3ccc(Cl)cc3)CC2)cc1 | 31.3 (≈ 11.6 µg/mL) |  |  |  | 
9 | O=C(CCCN1CCC(c2ccc(Cl)cc2)CC1)c1ccc(F)cc1 | 64 (≈ 23 µg/mL) | Active | Active |  | 
10 | N=C(N)NCCCC(=O)c1ccc(F)cc1 | >64 |  |  | >10 | <=1.25 ug ml-1
11 | O=C(CCCN1CCC(O)(c2ccccc2)CC1)c1ccc(F)cc1 | >64 |  |  | >10 | <=1.25 ug ml-1
